From PubChem BioAssay

Biological target: Muscarinic acetylcholine receptor M4 (Homo sapiens) (UniProt P08173)
Assay: compounds altering M4/GIRK thallium flux, either direction, primary screen, M4 allosteric agonist project, cell-based, HEK293 M4/GIRK, BTC-AM (AID 625);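 further: thallium influx through GIRK channels coupled to M4 in HEK293 cells with BTC-AM dye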
Conditions: at 10 µM, actives lie on both sides
Outline: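 Material: M4/GIRK1/GIRK2 stable HEK293 cell line. Medium: pH 7.3 thallium assay buffer. Dosing: single compound concentration, 10 µM final. Schedule: 1 h dye loading, 2 min kinetic read. Measured by: kinetic fluorescence with BTC-AM dye. Read-out: post-addition slope, 15–24 s, of baseline-normalized fluorescence. Benchmarks: carbachol and DMSO controls.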

Muscarinic acetylcholine receptor M4 (Homo sapiens), sequence (P08173 whole entry, looked up): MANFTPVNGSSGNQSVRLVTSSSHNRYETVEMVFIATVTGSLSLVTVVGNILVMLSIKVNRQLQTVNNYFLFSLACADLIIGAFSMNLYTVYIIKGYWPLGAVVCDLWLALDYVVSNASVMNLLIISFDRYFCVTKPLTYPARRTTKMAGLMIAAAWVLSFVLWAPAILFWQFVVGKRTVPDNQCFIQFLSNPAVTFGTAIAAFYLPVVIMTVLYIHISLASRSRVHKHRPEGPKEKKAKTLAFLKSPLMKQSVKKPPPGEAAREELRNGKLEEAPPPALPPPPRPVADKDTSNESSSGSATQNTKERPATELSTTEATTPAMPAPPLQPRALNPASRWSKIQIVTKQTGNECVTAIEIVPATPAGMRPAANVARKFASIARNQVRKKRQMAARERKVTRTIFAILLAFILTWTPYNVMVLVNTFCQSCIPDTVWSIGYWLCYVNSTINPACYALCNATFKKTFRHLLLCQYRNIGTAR

Fluorescence slope, inactive:
CCOc1ccc(NC(=O)CN2CCN(CC(=O)Nc3ccc(F)c(F)c3)CC2)cc1 0.00651, C=C(C)COc1ccc(-c2nc(N)ncc2Oc2ccccc2OCC)c(O)c1 0.00507, Clc1ccccc1-c1nnc2sc(-c3ccccn3)nn12 0.00382, CCOc1cccc(C(=O)Nc2cccc(-c3nc4ncccc4o3)c2C)c1 0.00572, CCOC(=O)N1CCN(S(=O)(=O)c2cc(Cl)c(OC)cc2Cl)CC1 0.00536, CCCCN(CC)S(=O)(=O)N1CCC(C(=O)NCc2ccc(F)cc2)CC1 0.00507, Cc1ccc(Nc2nnns2)cc1C 0.00717, C=CCn1c(=O)/c(=C/c2ccc(O)cc2)s/c1=C(/C#N)c1nnc2n1CCCCC2 0.00728, CC(=O)Nc1c(Cl)n(C(C)=O)c2ccccc12 0.00935, COc1ccc(OC)c(S(=O)(=O)Nc2ccccc2C(=O)O)c1 0.0048, Cc1ccc(C)c(NC(=O)C2CCC(C)(C(=O)O)C2(C)C)c1 (stereo not given) 0.00734, Oc1ccc(N2CCN(C(c3cccnc3)c3nnnn3Cc3ccccc3)CC2)cc1 (stereo not given) 0.0054, CC(C(=O)N1CCOCC1)N1c2cccc3cccc(c23)S1(=O)=O (stereo not given) 0.00313, Cc1nc2ccccn2c1/C(O)=C1\C(=O)C(=O)N(CCN2CCOCC2)C1c1cccs1 (stereo not given) 0.00659, COC(=O)c1cc(OC)c(OC)cc1NC(=O)CC1CCCCC1 0.00549, COc1ccccc1C(=O)Nc1c2c(nn1-c1cccc(C)c1C)CS(=O)(=O)C2 0.00519, CC(C)=CC(=O)Nc1ccc(Br)cc1 0.00668, COc1cccc2c(=O)c3c(cnn3C)n(C)c12 0.00385, O=C(c1noc2c1CCc1ccccc1-2)N1CCOCC1 0.0064, CCN1CCN(C(=O)c2ccc3c(=O)n(C4CCCC4)c(=S)[nH]c3c2)CC1 0.00572, CCC(Oc1ccc2ccccc2c1)C(=O)O (stereo not given) 0.00595, CC(=O)c1nnn(-c2nc(N3CCCC3)nc(N(c3ccccc3)c3ccccc3)n2)c1C 0.00803, COc1ccc(-n2cc(-c3ccccc3)c3c(N4CCN(CCO)CC4)ncnc32)cc1 0.003, O=C(N1CCCCCC1)N1CCN(S(=O)(=O)N2CCCCC2)CC1 0.00553, OCC#CCSc1nnc(-c2ccccc2Br)o1 0.00341, CC(C(=O)N1CCc2ccccc21)N1CCc2ccccc2C1 (stereo not given) 0.00595, C=CCN(CC=C)C(=O)CN1C(=O)c2ccccc2C1=O 0.0065, O=C(Cn1nnc2c(cnn2-c2ccc(F)cc2)c1=O)c1ccccc1F 0.00571, COc1cccc(-c2noc(CCC(=O)NC3CCCCC3)n2)c1 0.00539, Cc1cc(C)c2cc(CN(CC3CCCO3)C(=O)NC3CCCCC3)c(=O)[nH]c2c1 (stereo not given) 0.0057, CCOc1cc(C)c(Cl)cc1S(=O)(=O)N(C)C 0.00578, COc1ccc(CCNS(=O)(=O)c2ccc3c(c2)CCN3C(=O)CCC(=O)O)cc1OC 0.00473, CCOc1ccc(OCc2cccc(C(=O)O)c2)cc1 0.00598, O=c1c2ccccc2cnn1-c1nc2ccccc2s1 0.00555, CCC(C)c1ccc(NC(=O)C2CC2)cc1 (stereo not given) 0.00602, O=C(CC1CCCCC1)NCc1ccccn1 0.00493, CS(=O)(=O)N(CC(=O)N1CCN(c2cccc(Cl)c2)CC1)C1CCCCC1 0.00576, Cc1ccc(N2CCN(C(=O)c3ccccc3Br)CC2)c(C)c1 0.00352, COC(=O)c1c(N)nc(C)n1-c1ccc(OC)cc1 0.00554, O=C(O)CC1CCCC(c2ccccc2)C1=O (stereo not given) 0.00508

Tested on: not listed separately
Assay: inhibitors of Sendai virus-induced IRF3 signaling, primary screen, TLR/RLR signaling modifier project, cell-based, Sendai virus stimulus, luciferase, 10K MLSCN set (AID 602276;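 active means inhibition at or above 50% at 10 µM; inactive means inhibition below 50%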;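 further: firefly luciferase from ISG56 promoter only with Renilla not read in this screen; 0% = Sendai virus plus DMSO and 100% = medium plus DMSO without virus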)
Conditions: HEK293 RL24 IRF3 luciferase reporter, at 10 µM, active compounds read high

inhibition, inactive:
CCOc1ccc(NC(=O)CN2CCN(CC(=O)Nc3ccc(F)c(F)c3)CC2)cc1 12.5%, C=C(C)COc1ccc(-c2nc(N)ncc2Oc2ccccc2OCC)c(O)c1 17.7%, Clc1ccccc1-c1nnc2sc(-c3ccccn3)nn12 14.6%, CCOc1cccc(C(=O)Nc2cccc(-c3nc4ncccc4o3)c2C)c1 11.9%, CCOC(=O)N1CCN(S(=O)(=O)c2cc(Cl)c(OC)cc2Cl)CC1 -2.67%, CCCCN(CC)S(=O)(=O)N1CCC(C(=O)NCc2ccc(F)cc2)CC1 12.4%, Cc1ccc(Nc2nnns2)cc1C 6.92%, C=CCn1c(=O)/c(=C/c2ccc(O)cc2)s/c1=C(/C#N)c1nnc2n1CCCCC2 17.7%, CC(=O)Nc1c(Cl)n(C(C)=O)c2ccccc12 27.6%, COc1ccc(OC)c(S(=O)(=O)Nc2ccccc2C(=O)O)c1 23.8%, Cc1ccc(C)c(NC(=O)C2CCC(C)(C(=O)O)C2(C)C)c1 (stereo not given) 15.8%, Oc1ccc(N2CCN(C(c3cccnc3)c3nnnn3Cc3ccccc3)CC2)cc1 (stereo not given) 9.52%, CC(C(=O)N1CCOCC1)N1c2cccc3cccc(c23)S1(=O)=O (stereo not given) 17.3%, Cc1nc2ccccn2c1/C(O)=C1\C(=O)C(=O)N(CCN2CCOCC2)C1c1cccs1 (stereo not given) -0.701%, COC(=O)c1cc(OC)c(OC)cc1NC(=O)CC1CCCCC1 11.3%, COc1ccccc1C(=O)Nc1c2c(nn1-c1cccc(C)c1C)CS(=O)(=O)C2 14.2%, CC(C)=CC(=O)Nc1ccc(Br)cc1 -88%, COc1cccc2c(=O)c3c(cnn3C)n(C)c12 -10.8%, O=C(c1noc2c1CCc1ccccc1-2)N1CCOCC1 -5.37%, CCN1CCN(C(=O)c2ccc3c(=O)n(C4CCCC4)c(=S)[nH]c3c2)CC1 -15.8%, CCC(Oc1ccc2ccccc2c1)C(=O)O (stereo not given) -9.77%, CC(=O)c1nnn(-c2nc(N3CCCC3)nc(N(c3ccccc3)c3ccccc3)n2)c1C 15.9%, COc1ccc(-n2cc(-c3ccccc3)c3c(N4CCN(CCO)CC4)ncnc32)cc1 13.2%, O=C(N1CCCCCC1)N1CCN(S(=O)(=O)N2CCCCC2)CC1 24%, OCC#CCSc1nnc(-c2ccccc2Br)o1 -9.39%, CC(C(=O)N1CCc2ccccc21)N1CCc2ccccc2C1 (stereo not given) 10.2%, C=CCN(CC=C)C(=O)CN1C(=O)c2ccccc2C1=O 19.9%, O=C(Cn1nnc2c(cnn2-c2ccc(F)cc2)c1=O)c1ccccc1F 11.8%, COc1cccc(-c2noc(CCC(=O)NC3CCCCC3)n2)c1 11%, Cc1cc(C)c2cc(CN(CC3CCCO3)C(=O)NC3CCCCC3)c(=O)[nH]c2c1 (stereo not given) 16.7%, CCOc1cc(C)c(Cl)cc1S(=O)(=O)N(C)C 20.4%, COc1ccc(CCNS(=O)(=O)c2ccc3c(c2)CCN3C(=O)CCC(=O)O)cc1OC 12.6%, CCOc1ccc(OCc2cccc(C(=O)O)c2)cc1 -46.2%, O=c1c2ccccc2cnn1-c1nc2ccccc2s1 20.5%, CCC(C)c1ccc(NC(=O)C2CC2)cc1 (stereo not given) -20.4%, O=C(CC1CCCCC1)NCc1ccccn1 11.5%, CS(=O)(=O)N(CC(=O)N1CCN(c2cccc(Cl)c2)CC1)C1CCCCC1 2.97%, Cc1ccc(N2CCN(C(=O)c3ccccc3Br)CC2)c(C)c1 15.2%, COC(=O)c1c(N)nc(C)n1-c1ccc(OC)cc1 5.37%, O=C(O)CC1CCCC(c2ccccc2)C1=O (stereo not given) 8.33%
